We go through six molecules from ChEMBL document CHEMBL1144240, “Binding is not enough: flexibility is needed for photocrosslinking of Lck kinase by benzophenone photoligands” (Bioorg Med Chem, 2008).

The source made the active and inactive calls. The calls are words filed in the database; no cut-off is given here.

In data set [1] the target is T1, Tyrosine-protein kinase Lck (Homo sapiens, UniProt P06239). The data set is described as follows: Inhibition of Lck by luciferase based assay. The essentials:
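Lck (prediluted to 46 ng/µl) was mixed with Src substrate peptide (0.25 mM stock) in 50 mM HEPES pH 7.3, 2.5 mM DTT, 0.01% Triton X-100 and 10 mM MgCl2, plus ligand at various concentrations. Reaction was started with 100 µM ATP stock and run 1 h at room temperature. Residual ATP was read by Kinase-Glo Plus luminescence after 10 min. IC50 with 95% CI from sigmoidal fit, n = 2 or 3.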

Data set [2] concerns the target T1, Tyrosine-protein kinase Lck. The data set is described as follows: Binding affinity to Lck assessed as photolabeling efficiency by Western blot analysis. The method, boiled down:
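Lck was photocrosslinked with each ligand at 0, 3, 9, 18, 36, 90 and 180 µM. Labeled-band intensities were plotted against probe concentration. EC50 (ligand concentration giving 50% of maximal labeling) and its 95% CI were obtained by sigmoidal dose-response fitting of triplicate trials (n = 3).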
On the technique in general: In western blotting, separated proteins are transferred to a membrane and probed.
Target sequence in this assay (P06239 whole entry): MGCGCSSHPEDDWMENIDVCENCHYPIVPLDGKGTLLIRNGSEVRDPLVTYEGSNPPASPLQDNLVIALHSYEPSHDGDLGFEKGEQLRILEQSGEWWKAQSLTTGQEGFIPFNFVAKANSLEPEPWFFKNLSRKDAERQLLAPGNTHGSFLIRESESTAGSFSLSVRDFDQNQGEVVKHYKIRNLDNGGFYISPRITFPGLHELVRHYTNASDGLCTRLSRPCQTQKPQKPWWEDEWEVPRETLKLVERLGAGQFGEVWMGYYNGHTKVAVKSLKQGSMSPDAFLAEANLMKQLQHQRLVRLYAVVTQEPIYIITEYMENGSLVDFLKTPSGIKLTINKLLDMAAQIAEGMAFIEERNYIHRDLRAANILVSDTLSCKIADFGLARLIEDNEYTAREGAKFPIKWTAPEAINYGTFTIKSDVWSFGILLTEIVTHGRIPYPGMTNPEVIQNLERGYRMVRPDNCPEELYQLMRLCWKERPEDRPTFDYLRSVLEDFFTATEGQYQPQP

A short description of data set [3]: Chemical stability after 30 mins of UV irradiation by RP-HPLC. It is filed as physicochemical. The note with it: read-out: Stability. The essentials:
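Free ligands in buffer solution were irradiated under a UV-A lamp (λmax 350 nm). Aliquots were taken at 0, 10 and 30 min, and intact ligand was quantified by HPLC with UV detection at 280 nm.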

For data set [4], the target named is T1, Tyrosine-protein kinase Lck. Briefly: Binding affinity to Lck assessed as photolabeling efficiency in presence of ATP-competitive Lck inhibitor by Western blot.
Target sequence in this assay (P06239 2-509 limits assumed): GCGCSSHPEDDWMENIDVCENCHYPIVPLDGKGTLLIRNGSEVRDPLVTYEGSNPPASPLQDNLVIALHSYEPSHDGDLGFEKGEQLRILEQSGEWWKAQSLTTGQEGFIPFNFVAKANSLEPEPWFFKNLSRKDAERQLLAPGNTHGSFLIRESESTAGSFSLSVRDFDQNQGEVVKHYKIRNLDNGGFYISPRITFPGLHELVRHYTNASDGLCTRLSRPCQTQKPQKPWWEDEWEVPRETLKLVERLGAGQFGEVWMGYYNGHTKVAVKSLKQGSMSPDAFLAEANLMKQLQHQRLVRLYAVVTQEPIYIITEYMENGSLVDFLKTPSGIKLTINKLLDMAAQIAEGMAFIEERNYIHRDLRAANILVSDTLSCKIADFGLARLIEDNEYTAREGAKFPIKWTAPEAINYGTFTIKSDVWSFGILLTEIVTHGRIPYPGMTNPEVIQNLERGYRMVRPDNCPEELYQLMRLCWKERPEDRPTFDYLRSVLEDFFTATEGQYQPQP

In general, EC50 refers to the concentration needed to bring the measured effect to its halfway point. For `Nc1ncnc2c1ncn2CC(=O)N(CCNC(=O)CNC(=O)[C@H](Cc1ccc(C(=O)c2ccccc2)cc1)NC(=O)CCCNC(=O)CCCC[C@@H]1SC[C@@H]2NC(=O)N[C@@H]21)CC(=O)NCC(=O)O`, the result in data set [1] and in data set [4] was inactive. For the same molecule, the EC50 in data set [2] is 14.4 µM. For the same molecule, the remaining at 0.5 h in data set [3] worked out at 70%.
Take `Nc1ncnc2c1ncn2CC(=O)N(CCNC(=O)[C@H]1CCCCN1C(=O)[C@H](Cc1ccc(C(=O)c2ccccc2)cc1)NC(=O)CCCNC(=O)CCCC[C@@H]1SC[C@@H]2NC(=O)N[C@@H]21)CC(=O)NCC(=O)O`: in data set [1], the outcome was inactive. Moreover, in data set [2], the EC50 is > 150 µM. Besides, in data set [3], the remaining at 0.5 h came out at 70%.
As for `Nc1ncnc2c1ncn2CC(=O)N(CCNC(=O)[C@@H](CCC(=O)O)NC(=O)[C@H](Cc1ccc(C(=O)c2ccccc2)cc1)NC(=O)CCCNC(=O)CCCC[C@@H]1SC[C@@H]2NC(=O)N[C@@H]21)CC(=O)NCC(=O)O`, the result in data set [1] and in data set [4] was inactive. Further, the EC50 in data set [2] was found to be 18.4 µM. The remaining at 0.5 h in data set [3] came to 70%.
Usually IC50 stands for the concentration needed to halve the response being measured. In turn, `Nc1ncnc2c1ncn2CC(=O)N(CCNC(=O)[C@H]1CCCN1C(=O)[C@H](Cc1ccc(C(=O)c2ccccc2)cc1)NC(=O)CCCNC(=O)CCCC[C@@H]1SC[C@@H]2NC(=O)N[C@@H]21)CC(=O)NCC(=O)O` showed an IC50 in data set [1] of 50 µM. Further, the EC50 in data set [2] is > 150 µM. Besides, the remaining at 0.5 h in data set [3] stood at 70%.
Take `Nc1ncnc2c1ncn2CC(=O)N(CCNC(=O)[C@@H](CO)NC(=O)[C@H](Cc1ccc(C(=O)c2ccccc2)cc1)NC(=O)CCCNC(=O)CCCC[C@@H]1SC[C@@H]2NC(=O)N[C@@H]21)CC(=O)NCC(=O)O`: in data set [1], the IC50 is 50 µM. For the same molecule, the concentration for a half-maximal effect (EC50) in data set [2] stood at 23.3 µM. Moreover, in data set [3], the remaining at 0.5 h worked out at 70%. Moreover, the result in data set [4] was inactive.
Consider `Nc1ncnc2c1ncn2CC(=O)N(CCNC(=O)CCCNC(=O)[C@H](Cc1ccc(C(=O)c2ccccc2)cc1)NC(=O)CCCNC(=O)CCCC[C@@H]1SC[C@@H]2NC(=O)N[C@@H]21)CC(=O)NCC(=O)O`, for which the result in data set [1] and in data set [4] was inactive. In addition, the EC50 in data set [2] came to 4.4 µM. Moreover, in data set [3], the remaining at 0.5 h worked out at 70%.
